{"source": "ChEMBL document CHEMBL5236609", "about": "“Optimization of 1,2,4-Triazole-3-thiones toward Broad-Spectrum Metallo-β-lactamase Inhibitors Showing Potent Synergistic Activity on VIM- and NDM-1-Producing Clinical Isolates” (J Med Chem, 2022)", "key": {"[1]": {"assay": "Chelation of Zn(II) in bacterial NDM-1 (unknown origin) by isothermal calorimetric assay"}, "[2]": {"target": "T1, Aminopeptidase N (Sus scrofa) (UniProt P15145)", "T1 sequence (whole entry)": "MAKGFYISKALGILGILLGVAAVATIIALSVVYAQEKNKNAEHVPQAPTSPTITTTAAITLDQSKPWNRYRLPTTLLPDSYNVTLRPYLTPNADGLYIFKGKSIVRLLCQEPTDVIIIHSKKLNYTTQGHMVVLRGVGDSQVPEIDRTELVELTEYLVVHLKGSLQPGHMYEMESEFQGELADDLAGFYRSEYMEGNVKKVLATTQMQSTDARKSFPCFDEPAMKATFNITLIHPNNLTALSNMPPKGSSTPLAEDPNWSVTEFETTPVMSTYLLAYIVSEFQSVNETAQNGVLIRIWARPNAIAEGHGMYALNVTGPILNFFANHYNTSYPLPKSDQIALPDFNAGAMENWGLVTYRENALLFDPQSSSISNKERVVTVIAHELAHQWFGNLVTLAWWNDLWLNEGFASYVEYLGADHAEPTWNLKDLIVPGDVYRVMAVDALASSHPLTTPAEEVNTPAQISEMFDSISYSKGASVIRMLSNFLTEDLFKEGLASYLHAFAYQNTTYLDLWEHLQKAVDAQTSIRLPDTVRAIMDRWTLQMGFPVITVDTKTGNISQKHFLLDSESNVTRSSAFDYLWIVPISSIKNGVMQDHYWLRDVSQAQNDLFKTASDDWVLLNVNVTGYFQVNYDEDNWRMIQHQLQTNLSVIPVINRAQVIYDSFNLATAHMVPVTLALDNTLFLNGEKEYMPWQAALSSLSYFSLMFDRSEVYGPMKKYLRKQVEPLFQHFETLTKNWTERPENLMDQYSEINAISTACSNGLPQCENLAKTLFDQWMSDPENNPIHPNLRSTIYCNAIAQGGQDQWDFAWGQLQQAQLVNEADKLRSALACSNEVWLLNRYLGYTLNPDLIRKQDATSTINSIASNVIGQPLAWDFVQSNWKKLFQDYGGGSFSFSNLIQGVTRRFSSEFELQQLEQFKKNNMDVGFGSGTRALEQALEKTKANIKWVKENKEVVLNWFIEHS", "assay": "Inhibition of porcine APN using fluorogenic substrate H-Leu-AMC measured for 1 h rat 100 uM relative to control"}, "Bacteria [3]": {"test_system": "Bacteria", "assay": "Binding affinity to bacterial VIM-2 (unknown origin) assessed as association constant by isothermal calorimetric assay", "summary_of_the_method": "(§1)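 ITC at 25 °C. VIM-2 at 19 μM in 10 mM HEPES-NaOH, 0.15 M NaCl, pH 7.5 with DMSO matched to 1%, titrated with compound at 200 μM: one 0.5 μL injection, then 19 × 2 μL at 150 s intervals. Buffer dilution heats subtracted. Nonlinear fit gives n, Ka and ΔH°; values regarded as apparent.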"}, "[4]": {"assay": "Binding affinity to bacterial VIM-2 (unknown origin) assessed as dissociation constant by isothermal calorimetric assay", "design": "species or system Bacteria", "summary_of_the_method": "as §1"}, "Bacteria [5]": {"test_system": "Bacteria", "assay": "Binding affinity to bacterial VIM-2 (unknown origin) assessed as Gibbs free energy by isothermal calorimetric assay", "summary_of_the_method": "as §1"}, "Bacteria [6]": {"test_system": "Bacteria", "assay": "Binding affinity to bacterial VIM-2 (unknown origin) assessed as change in enthalpy by isothermal calorimetric assay", "summary_of_the_method": "as §1"}, "Klebsiella pneumoniae [7]": {"test_system": "Klebsiella pneumoniae", "assay": "Antimicrobial activity against blaVIM-1-producing multidrug-resistant Klebsiella pneumoniae 7023 clinical isolate assessed as meropenem MIC using cation-adjusted Mueller-Hinton broth at 16 ug/ml by broth microdilution method (reference value: […] ug/ml)", "assay_type": "functional", "settings": "dose 16 µg/ml", "summary_of_the_method": "(§2)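 Checkerboard broth microdilution in cation-supplemented Mueller–Hinton broth, inoculum 5×10^4 CFU/well, per CLSI. […] The average fractional inhibitory concentration index was computed from the checkerboard.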"}, "Klebsiella pneumoniae [8]": {"test_system": "Klebsiella pneumoniae", "assay": "Antimicrobial activity against blaVIM-1-producing multidrug-resistant Klebsiella pneumoniae 7023 clinical isolate assessed as meropenem MIC using cation-adjusted Mueller-Hinton broth at 4 ug/ml by broth microdilution method (reference value: […] ug/ml)", "assay_type": "functional", "settings": "dose 4 µg/ml", "summary_of_the_method": "as §2"}, "Klebsiella pneumoniae [9]": {"test_system": "Klebsiella pneumoniae", "assay": "Antimicrobial activity against blaVIM-1-producing multidrug-resistant Klebsiella pneumoniae 7023 clinical isolate assessed as meropenem MIC using cation-adjusted Mueller-Hinton broth at 2 ug/ml by broth microdilution method (reference value: […] ug/ml)", "assay_type": "functional", "settings": "dose 2 µg/ml", "summary_of_the_method": "as §2"}, "Klebsiella pneumoniae [10]": {"test_system": "Klebsiella pneumoniae", "assay": "Antimicrobial activity against blaVIM-1-producing multidrug-resistant Klebsiella pneumoniae 7023 clinical isolate assessed as meropenem MIC using cation-adjusted Mueller-Hinton broth at 1 ug/ml by broth microdilution method (reference value: […] ug/ml)", "assay_type": "functional", "settings": "dose 1 µg/ml", "summary_of_the_method": "as §2"}, "Klebsiella pneumoniae [11]": {"test_system": "Klebsiella pneumoniae", "assay": "Antimicrobial activity against blaVIM-1-producing multidrug-resistant Klebsiella pneumoniae 7023 clinical isolate assessed as meropenem MIC using cation-adjusted Mueller-Hinton broth at 0.5 ug/ml by broth microdilution method (reference value: […] ug/ml)", "assay_type": "functional", "settings": "dose 0.5 µg/ml", "summary_of_the_method": "as §2"}, "Klebsiella pneumoniae [12]": {"test_system": "Klebsiella pneumoniae", "assay": "Antimicrobial activity against blaVIM-4-producing multidrug-resistant Klebsiella pneumoniae VA-416/02 clinical isolate assessed as meropenem MIC using cation-adjusted Mueller-Hinton broth at 32 ug/ml by broth microdilution method (reference value: […] ug/ml)", "assay_type": "functional", "settings": "dose 32 µg/ml", "summary_of_the_method": "as §2"}, "Klebsiella pneumoniae [13]": {"test_system": "Klebsiella pneumoniae", "assay": "Antimicrobial activity against blaVIM-4-producing multidrug-resistant Klebsiella pneumoniae VA-416/02 clinical isolate assessed as meropenem MIC using cation-adjusted Mueller-Hinton broth at 16 ug/ml by broth microdilution method (reference value: […] ug/ml)", "assay_type": "functional", "settings": "dose 16 µg/ml", "summary_of_the_method": "as §2"}, "Klebsiella pneumoniae [14]": {"test_system": "Klebsiella pneumoniae", "assay": "Antimicrobial activity against blaVIM-4-producing multidrug-resistant Klebsiella pneumoniae VA-416/02 clinical isolate assessed as meropenem MIC using cation-adjusted Mueller-Hinton broth at 8 ug/ml by broth microdilution method (reference value: […] ug/ml)", "assay_type": "functional", "settings": "dose 8 µg/ml", "summary_of_the_method": "as §2"}, "Klebsiella pneumoniae [15]": {"test_system": "Klebsiella pneumoniae", "assay": "Antimicrobial activity against blaVIM-4-producing multidrug-resistant Klebsiella pneumoniae VA-416/02 clinical isolate assessed as meropenem MIC using cation-adjusted Mueller-Hinton broth at 1 ug/ml by broth microdilution method (reference value: […] ug/ml)", "assay_type": "functional", "settings": "dose 1 µg/ml", "summary_of_the_method": "as §2"}, "Klebsiella pneumoniae [16]": {"test_system": "Klebsiella pneumoniae", "assay": "Antimicrobial activity against blaVIM-4-producing multidrug-resistant Klebsiella pneumoniae VA-416/02 clinical isolate assessed as meropenem MIC using cation-adjusted Mueller-Hinton broth at 0.5 ug/ml by broth microdilution method (reference value: […] ug/ml)", "assay_type": "functional", "settings": "dose 0.5 µg/ml", "summary_of_the_method": "as §2"}, "Escherichia coli [17]": {"test_system": "Escherichia coli", "assay": "Antimicrobial activity against blaNDM-1-producing multidrug-resistant Escherichia coli SI-004 clinical isolate assessed as meropenem MIC using cation-adjusted Mueller-Hinton broth at 32 ug/ml by broth microdilution method (reference value: 64 ug/ml)", "assay_type": "functional", "settings": "dose 32 µg/ml", "summary_of_the_method": "as §2"}, "Escherichia coli [18]": {"test_system": "Escherichia coli", "assay": "Antimicrobial activity against blaNDM-1-producing multidrug-resistant Escherichia coli SI-004 clinical isolate assessed as meropenem MIC using cation-adjusted Mueller-Hinton broth at 8 ug/ml by broth microdilution method (reference value: 64 ug/ml)", "assay_type": "functional", "settings": "dose 8 µg/ml", "summary_of_the_method": "as §2"}, "Escherichia coli [19]": {"test_system": "Escherichia coli", "assay": "Antimicrobial activity against blaNDM-1-producing multidrug-resistant Escherichia coli SI-004 clinical isolate assessed as meropenem MIC using cation-adjusted Mueller-Hinton broth at 2 ug/ml by broth microdilution method (reference value: 64 ug/ml)", "assay_type": "functional", "settings": "dose 2 µg/ml", "summary_of_the_method": "as §2"}, "Escherichia coli [20]": {"test_system": "Escherichia coli", "assay": "Antimicrobial activity against blaNDM-1-producing multidrug-resistant Escherichia coli SI-004 clinical isolate assessed as meropenem MIC using cation-adjusted Mueller-Hinton broth at 1 ug/ml by broth microdilution method (reference value: 64 ug/ml)", "assay_type": "functional", "settings": "dose 1 µg/ml", "summary_of_the_method": "as §2"}}, "note": "The source made the active and inactive calls. No cut-off for these calls is given here.", "data": [{"smiles": "O=C(O)[C@H](CCCn1c(-c2ccccc2)n[nH]c1=S)N(Cc1ccccn1)Cc1ccccn1", "values": [{"measurement": "Activity", "setting": "[1]", "result": "inactive"}, {"measurement": "inhibition", "setting": "[2]", "result": 30, "unit": "%"}]}, {"smiles": "O=C(O)[C@H](CCCn1c(-c2ccccc2)n[nH]c1=S)N(Cc1c[nH]cn1)Cc1c[nH]cn1", "values": [{"measurement": "Ka", "setting": "Bacteria [3]", "result": "1.4 10^6/M"}, {"measurement": "Kd", "setting": "[4]", "result": 700, "unit": "nM"}, {"measurement": "deltaG", "setting": "Bacteria [5]", "result": -8.4, "unit": "kcal/mol"}, {"measurement": "deltaH", "setting": "Bacteria [6]", "result": -9.8, "unit": "kcal/mol"}, {"measurement": "Activity", "setting": "[1]", "result": "Active"}, {"measurement": "MIC", "setting": "Klebsiella pneumoniae [7]", "result": 0.06, "unit": "µg/mL"}, {"measurement": "MIC", "setting": "Klebsiella pneumoniae [8]", "result": 2, "unit": "µg/mL"}, {"measurement": "MIC", "setting": "Klebsiella pneumoniae [9]", "result": 4, "unit": "µg/mL"}, {"measurement": "MIC", "setting": "Klebsiella pneumoniae [10]", "result": 8, "unit": "µg/mL"}, {"measurement": "MIC", "setting": "Klebsiella pneumoniae [11]", "result": 16, "unit": "µg/mL"}, {"measurement": "MIC", "setting": "Klebsiella pneumoniae [12]", "result": 0.03, "unit": "µg/mL"}, {"measurement": "MIC", "setting": "Klebsiella pneumoniae [13]", "result": 0.06, "unit": "µg/mL"}, {"measurement": "MIC", "setting": "Klebsiella pneumoniae [14]", "result": 1, "unit": "µg/mL"}, {"measurement": "MIC", "setting": "Klebsiella pneumoniae [15]", "result": 8, "unit": "µg/mL"}, {"measurement": "MIC", "setting": "Klebsiella pneumoniae [16]", "result": 16, "unit": "µg/mL"}, {"measurement": "MIC", "setting": "Escherichia coli [17]", "result": 0.03, "unit": "µg/mL"}, {"measurement": "MIC", "setting": "Escherichia coli [18]", "result": 32, "unit": "µg/mL"}, {"measurement": "MIC", "setting": "Escherichia coli [19]", "result": 64, "unit": "µg/mL"}, {"measurement": "MIC", "setting": "Escherichia coli [20]", "result": 64, "unit": "µg/mL"}]}, {"smiles": "Cc1[nH]cnc1CN(Cc1c[nH]cn1)[C@@H](CCCn1c(-c2ccccc2)n[nH]c1=S)C(=O)O", "values": [{"measurement": "inhibition", "setting": "[2]", "result": 58, "unit": "%"}]}]}
